Test results taken from publication PMC2697266 (Nature, 2009).

Tests used:
[1] = tested on: JARID1APHD1 (the first PHD finger of JARID1A); assay: Biotinylated histone peptide pull-down, JARID1APHD1; format: binding, human; details: 50mM Tris pH 7.5, 150mM NaCl; qualitative
Outline: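 Biotinylated histone peptides were bound to recombinant PHD protein and captured on avidin beads. Beads were washed extensively in 50mM Tris pH 7.5, 150mM NaCl (250mM for stringent washes), 0.05% NP-40, 0.3mg/ml BSA and 1mM DTT; bound protein was then assessed.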

[2] = 15N NMR relaxation, rotational correlation time; format: physicochemical; details: 15N R2/R1 ratios, pH 7.0, 25°C; estimated
Outline: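 0.2-0.5 mM uniformly 15N-labeled JARID1A PHD3 (bacterial His6-SUMO fusion, cleaved, purified by Ni-NTA and gel filtration), free or with unlabeled H3 1-9 K4me3 peptide. R1 and R2 measured with standard pulse sequences at 25°C, 800 MHz with cryoprobe; correlation time estimated from R2/R1 ratios.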

Row | Substance | interaction with JARID1APHD1 in peptide pull-down [1] | rotational correlation time [2] [ns]
1 | H3K4me0: unmodified H3K4 histone peptide | interacted | 
2 | JARID1APHD3: C-terminal PHD finger of JARID1A (amino acids 1601-1660) (EESDDENAVCAAQNCQRPCKDKVDWVQCDGGCDEWFHQVCVGVSPEMAENEDYICINCAK; left off: GST, end not stated, kept) |  | 3.5
